A short description of data set [1]: Cytotoxicity against human PBL assessed as reduction in cell viability in presence of mitogenic stimulus phytohaemagglutinin incubated for 72 hrs by MTT assay. The format is cell-based. Put shortly:
(§1)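 PBLs from healthy donor buffy coats isolated by density-gradient centrifugation, washed, held overnight at 1.0 × 10^6 cells/mL in RPMI-1640 with 10% FBS. Nonadherent cells reseeded at 5 × 10^5 cells/mL, either with 2.5 μg/mL PHA (proliferating) or without (resting). Graded compound concentrations for 72 h, viability by MTT. GI50 = concentration inhibiting growth 50%; mean ± SEM of three separate experiments.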
(In general: Formazan colour is commonly taken as a measure of viable cells.)

For data set [2], the system named is HeLa. Kind of data set: Induction of cell cycle arrest in human Hela cells assessed as reduction of cells at S phase 1 uM incubated for 24 hrs by PI staining based flow cytometric analysis. The format is functional.
The subject of data set [3] is HeLa. Kind of data set: Induction of cell cycle arrest in human Hela cells assessed as accumulation at M phase at 1 uM incubated for 24 hrs by PI staining based flow cytometric analysis. The format is functional.
Data set [4] is described as follows: Cytotoxicity against human PBL assessed as reduction in cell viability incubated for 72 hrs by MTT assay. The format is cell-based. As to conditions: peripheral blood lymphocytes (PBL). Put shortly: as §1
Data set [5] deals with HeLa. Description: Induction of cell cycle arrest in human Hela cells assessed as accumulation at G2/M phase at 0.25 uM incubated for 24 hrs by PI staining based flow cytometric analysis. The format is functional. In outline:
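HeLa cells (5 × 10^5) exposed to compound at several concentrations for 24 h, then collected, fixed in ice-cold 70% ethanol, treated with lysis buffer containing RNase A and 0.1% Triton X-100, stained with propidium iodide. DNA content measured by flow cytometry; percentage of cells in each cycle phase derived from DNA histograms. Mean ± SEM of three experiments.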
Background: Flow cytometry measures light scatter and fluorescence of single cells or particles in a stream.

The subject of data set [6] is HeLa. Kind of data set: Induction of cell cycle arrest in human Hela cells assessed as cyclin B expression at 0.5 uM incubated for 48 hrs by Western blot analysis relative to control. The format is functional. Put shortly:
(§2)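 HeLa cells treated at 0.1 or 0.5 μM for 24 or 48 h, washed in ice-cold PBS, lysed on ice 30 min, cleared at 15 000g, 4 °C. 10 μg protein per lane on SDS-PAGE, transferred to PVDF, blocked overnight in 5% BSA at 4 °C. Primary antibodies 2 h at room temperature, peroxidase secondaries 1 h, ECL detection. Membranes reprobed for GAPDH; densitometry reported as protein/GAPDH ratio.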
For orientation: In western blotting, separated proteins are transferred to a membrane and probed.

Data set [7] deals with HeLa. Kind of data set: Induction of apoptosis in human HeLa cells assessed as cleaved PARP protein expression at 0.1 uM incubated for 48 hrs by Western blot analysis relative to control. The format is functional. In outline:
as §2

In data set [8] the test system is HeLa. Description: Induction of cell cycle arrest in human Hela cells assessed as phosphorylated cdc2 expression at 0.1 uM incubated for 48 hrs by Western blot analysis relative to control. The format is functional. Put shortly: as §2
Data set [9] deals with HeLa. Kind of data set: Induction of apoptosis in human HeLa cells assessed as MCL1 protein expression at 0.1 uM incubated for 48 hrs by Western blot analysis relative to control. The format is functional. In outline: as §2
Data set [10] concerns HeLa. Description: Induction of apoptosis in human Hela cells assessed as increase in necrotic cells at 0.5 uM incubated for 24 to 48 hrs by Annexin V-FITC/propidium iodide staining based flow cytometry. The format is functional, cell-based. As to conditions: time hrs 24-48. In outline: (§3)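 HeLa cells exposed 24 or 48 h, harvested, double-stained with annexin-V-FITC and PI, then read by flow cytometry. Gates: live (annexin-V–/PI–), early apoptotic (annexin-V+/PI–), late apoptotic (annexin-V+/PI+), necrotic (annexin-V–/PI+). Mean ± SEM of three independent experiments.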

For data set [11], the system named is HeLa. Description: Induction of apoptosis in human HeLa cells assessed as MCL1 protein expression at 0.5 uM incubated for 48 hrs by Western blot analysis relative to control. The format is functional. Put shortly:
as §2

The subject of data set [12] is HeLa. Kind of data set: Induction of apoptosis in human HeLa cells assessed as XIAP protein expression at 0.1 uM incubated for 48 hrs by Western blot analysis relative to control. The format is functional. Put shortly: as §2
Data set [13] has as its system HeLa. Description: Induction of apoptosis in human HeLa cells assessed as XIAP protein expression at 0.1 uM incubated for 24 hrs by Western blot analysis relative to control. The format is functional. Put shortly:
as §2

The subject of data set [14] is HeLa. Kind of data set: Induction of cell cycle arrest in human Hela cells assessed as phosphorylated cdc2 expression at 0.5 uM incubated for 48 hrs by Western blot analysis relative to control. The format is functional. In outline:
as §2

The subject of data set [15] is HeLa. Description: Induction of cell cycle arrest in human Hela cells assessed as phosphorylated cdc2 expression at 0.1 uM incubated for 24 hrs by Western blot analysis relative to control. The format is functional. In outline: as §2
For data set [16], the system named is HeLa. Kind of data set: Induction of cell cycle arrest in human Hela cells assessed as accumulation at G2/M phase at 0.125 uM incubated for 24 hrs by PI staining based flow cytometric analysis. The format is functional. In outline: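 5 × 10^5 HeLa cells treated 24 h over a range of concentrations, fixed in ice-cold 70% ethanol, treated with lysis buffer containing RNase A and 0.1% Triton X-100, PI-stained. DNA content read by flow cytometry; phase distribution is mean ± SEM of three experiments.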

In data set [17] the test system is HeLa. Description: Induction of reactive oxygen species generation in human HeLa cells at 0.5 uM treated for 48 hrs by H2DCFDA staining based flow cytometry. The format is functional, cell-based. In outline: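 After treatment, HeLa cells pelleted and resuspended in PBS containing 0.1 μM H2DCFDA, incubated 30 min at 37 °C, then washed back into PBS. DCF fluorescence measured by flow cytometry (excitation 488 nm, emission 530 nm). Mean ± SEM of three independent experiments.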

Data set [18] deals with HeLa. Description: Induction of apoptosis in human HeLa cells assessed as cleaved PARP protein expression at 0.1 uM incubated for 24 hrs by Western blot analysis relative to control. The format is functional. Put shortly:
as §2

Data set [19] deals with HeLa. Kind of data set: Induction of apoptosis in human HeLa cells assessed as MCL1 protein expression at 0.1 uM incubated for 24 hrs by Western blot analysis relative to control. The format is functional. Put shortly: as §2
The test system of data set [20] is HeLa. Description: Induction of apoptosis in human HeLa cells assessed as cleaved PARP protein expression at 0.5 uM incubated for 24 hrs by Western blot analysis relative to control. The format is functional. Put shortly:
as §2

Data set [21] deals with HeLa. Description: Induction of cell cycle arrest in human Hela cells assessed as cyclin B expression at 0.1 uM incubated for 48 hrs by Western blot analysis relative to control. The format is functional. In outline: as §2
In data set [22] the test system is HeLa. Kind of data set: Induction of cell cycle arrest in human Hela cells assessed as cdc25c expression at 0.1 uM incubated for 24 hrs by Western blot analysis relative to control. The format is functional. In outline:
as §2

In data set [23] the test system is HeLa. Description: Induction of cell cycle arrest in human Hela cells assessed as cyclin B expression at 0.5 uM incubated for 24 hrs by Western blot analysis relative to control. The format is functional. In outline:
as §2

The subject of data set [24] is HeLa. Description: Induction of apoptosis in human HeLa cells assessed as MCL1 protein expression at 0.5 uM incubated for 24 hrs by Western blot analysis relative to control. The format is functional. In outline:
as §2

Data set [25] concerns HeLa. Description: Induction of cell cycle arrest in human Hela cells assessed as phosphorylated cdc2 expression at 0.5 uM incubated for 24 hrs by Western blot analysis relative to control. The format is functional. In outline: as §2
The subject of data set [26] is HeLa. Kind of data set: Induction of apoptosis in human Hela cells assessed as increase in apoptotic cells at 0.5 uM incubated for 24 to 48 hrs by Annexin V-FITC/propidium iodide staining based flow cytometry. As to conditions: time hrs 24-48. The format is functional, cell-based. In outline: as §3
Data set [27] deals with HeLa. Description: Induction of apoptosis in human HeLa cells assessed as XIAP protein expression at 0.5 uM incubated for 24 hrs by Western blot analysis relative to control. The format is functional. Put shortly:
as §2

Data set [28] concerns HeLa. Kind of data set: Induction of cell cycle arrest in human Hela cells assessed as cyclin B expression at 0.1 uM incubated for 24 hrs by Western blot analysis relative to control. The format is functional. Put shortly: as §2
Data set [29] deals with HeLa. Kind of data set: Induction of cell cycle arrest in human Hela cells assessed as accumulation at G2/M phase incubated for 24 hrs by PI staining based flow cytometric analysis. The format is functional.
The subject of data set [30] is HeLa. Description: Induction of cell cycle arrest in human Hela cells assessed as cdc25c expression at 0.5 uM incubated for 24 hrs by Western blot analysis relative to control. The format is functional. In outline:
as §2

Data set [31] deals with HeLa. Description: Induction of apoptosis in human HeLa cells assessed as cleaved PARP protein expression at 0.5 uM incubated for 48 hrs by Western blot analysis relative to control. The format is functional. Put shortly:
as §2

Data set [32] relates to HeLa. Kind of data set: Induction of cell cycle arrest in human Hela cells assessed as cdc25c expression at 0.1 uM incubated for 48 hrs by Western blot analysis relative to control. The format is functional. Put shortly: as §2

Activity calls are given as the source filed them. The rule behind the calls is not given here.

In the case of `CCOC(=O)c1cc2c(n1Cc1cccc(OC)c1)-c1oncc1CCC2`, the GI50 at 72 h in data set [1] and in data set [4] was above 100 µM in each case. The result in data set [2] and in [3] was Active.
On to `CCOC(=O)c1c(Cl)c2c(n1Cc1cc(OC)cc(OC)c1)-c1oncc1CCC2`, for which the outcome in data set [5] was Active. The GI50 at 72 h in data set [1] and in [4] was above 100 µM each time.
`CCOC(=O)c1cc2c(n1Cc1cc(OC)cc(OC)c1)-c1oncc1CCC2`: the “fold change (FC)” value in [6] was determined as 2.05; in data set [7], 13.8; in [8], 0.17; in data set [9], 0.37; in [11], 0.38; in data set [12] it was 0.12. Also, the “fold change (FC)” value in [13] is 0.91; in [14], 0.31; in data set [15] it was 0.51; in [18] it was 17.65; in data set [19], 0.37; in data set [20], 42.13. Further, the “fold change (FC)” value in data set [21] was 2.39; in [22], 0.23; in data set [23], 64.07; in [24], 0.11; in data set [25] it was 0.31; in [27] it was 0.54. The “fold change (FC)” value in data set [28] is listed as 18.74; in [30], 0.05; in data set [31] it was 42.83; in [32], 0.23. Further, the outcome in data set [10], in data set [16], in data set [17] and in data set [26] was Active. Moreover, the GI50 at 72 h in data set [1] and in data set [4] was above 100 µM each time. For the same compound, the Activity result in data set [29] was “Dose-dependent effect”.

Usually GI50 stands for the concentration giving 50% growth inhibition.

Source of the values: ChEMBL document CHEMBL4665839, “Pyrrolo[2',3':3,4]cyclohepta[1,2-d][1,2]oxazoles, a New Class of Antimitotic Agents Active against Multiple Malignant Cell Types” (J Med Chem, 2020).
